Each structure is given as a SMILES string.

The first assay relates to A2780. Briefly: Cytotoxicity against human A2780 cells after 96 hrs by SRB assay. The format is functional, cell-based. To be noted: Homo sapiens, A2780, 96 h; read-out: EC50. The gist of the method:
(§1)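 Photometric sulforhodamine B read-out of antiproliferative effect after 96 h of continuous treatment; EC₅₀ values in µM, averaged from three independent experiments each run in triplicate; the assay cut-off is EC₅₀ > 30 µM. Human tumour lines are tested alongside nonmalignant mouse NIH 3T3 fibroblasts.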
A general note: In SRB staining, fixed cells bind dye roughly in proportion to their protein.
Consider `C=C(C)[C@@H]1CC[C@]2(C(=O)NOC)CC[C@]3(C)[C@H](CC[C@@H]4[C@@]5(C)CCC(=O)C(C)(C)[C@@H]5CC[C@]43C)[C@@H]12`, for which the EC50 turned out to be 12 µM.

On to `C=C(C)[C@@H]1CC[C@]2(COC(C)=O)CC[C@]3(C)[C@H](CC[C@@H]4[C@@]5(C)CC[C@H](OC(C)=O)C(C)(C)[C@@H]5CC[C@]43C)[C@@H]12` [BETULIN DIACETATE], for which the EC50 was over 30 µM.

For the compound `C=C(C)[C@@H]1CC[C@]2(C(=O)O)CC[C@]3(C)[C@H](CC[C@@H]4[C@@]5(C)CC[C@H](O)C(C)(C)[C@@H]5CC[C@]43C)[C@@H]12` [BETULINIC ACID], the EC50 amounted to 8.8 µM.

Regarding `C=C(C)[C@@H]1CC[C@]2(CO)CC[C@]3(C)[C@H](CC[C@@H]4[C@@]5(C)CC[C@H](O)C(C)(C)[C@@H]5CC[C@]43C)[C@@H]12` [BETULIN], the EC50 is over 30 µM.

Regarding `C=C(C)[C@@H]1CC[C@]2(C(=O)O)CC[C@]3(C)[C@H](CC[C@@H]4[C@@]5(C)CCC(=O)C(C)(C)[C@@H]5CC[C@]43C)[C@@H]12` [BETUNOLIC ACID], the EC50 is 20.4 µM.

Still in this assay, the particulars now being: a2780.
As for `C=C(C)[C@@H]1CC[C@]2(C(=O)N(C)O)CC[C@]3(C)[C@H](CC[C@@H]4[C@@]5(C)CC[C@H](O)C(C)(C)[C@@H]5CC[C@]43C)[C@@H]12`, the EC50 result was “ND(Insoluble)”.

A further assay concerns A549. Put plainly: Cytotoxicity against human A549 cells after 96 hrs by SRB assay. The conditions noted are these: Homo sapiens, A549, 96 h; read-out: EC50. The format is functional, cell-based. In a few lines:
as §1
For the compound `C=C(C)[C@@H]1CC[C@]2(C(=O)NOC)CC[C@]3(C)[C@H](CC[C@@H]4[C@@]5(C)CCC(=O)C(C)(C)[C@@H]5CC[C@]43C)[C@@H]12`, the EC50 amounted to 6.1 µM.

In the case of `C=C(C)[C@@H]1CC[C@]2(COC(C)=O)CC[C@]3(C)[C@H](CC[C@@H]4[C@@]5(C)CC[C@H](OC(C)=O)C(C)(C)[C@@H]5CC[C@]43C)[C@@H]12` [BETULIN DIACETATE], the EC50 was over 30 µM.

For the compound `C=C(C)[C@@H]1CC[C@]2(C(=O)O)CC[C@]3(C)[C@H](CC[C@@H]4[C@@]5(C)CC[C@H](O)C(C)(C)[C@@H]5CC[C@]43C)[C@@H]12` [BETULINIC ACID], the EC50 turned out to be 17.1 µM.

Turning to `C=C(C)[C@@H]1CC[C@]2(CO)CC[C@]3(C)[C@H](CC[C@@H]4[C@@]5(C)CC[C@H](O)C(C)(C)[C@@H]5CC[C@]43C)[C@@H]12` [BETULIN], the EC50 is over 30 µM.

With `C=C(C)[C@@H]1CC[C@]2(C(=O)O)CC[C@]3(C)[C@H](CC[C@@H]4[C@@]5(C)CCC(=O)C(C)(C)[C@@H]5CC[C@]43C)[C@@H]12` [BETUNOLIC ACID], the EC50 is 25.9 µM.

Still in this assay, the particulars now being: a549.
For `C=C(C)[C@@H]1CC[C@]2(C(=O)N(C)O)CC[C@]3(C)[C@H](CC[C@@H]4[C@@]5(C)CC[C@H](O)C(C)(C)[C@@H]5CC[C@]43C)[C@@H]12`, the EC50 entry was “ND(Insoluble)”.

Test system in another assay: not listed separately
Briefly: Cytotoxicity against human 518A2 cells after 96 hrs by SRB assay. In kind it is functional, cell-based. To be noted: 518a2. The gist of the method: as §1
As for `C=C(C)[C@@H]1CC[C@]2(C(=O)N(C)O)CC[C@]3(C)[C@H](CC[C@@H]4[C@@]5(C)CC[C@H](O)C(C)(C)[C@@H]5CC[C@]43C)[C@@H]12`, the EC50 result was “ND(Insoluble)”.

Staying with this assay, now noted: Homo sapiens, 518A2, 96 h; read-out: EC50.
Turning to `C=C(C)[C@@H]1CC[C@]2(C(=O)NOC)CC[C@]3(C)[C@H](CC[C@@H]4[C@@]5(C)CCC(=O)C(C)(C)[C@@H]5CC[C@]43C)[C@@H]12`, the EC50 was found to be 17.2 µM.

As to `C=C(C)[C@@H]1CC[C@]2(COC(C)=O)CC[C@]3(C)[C@H](CC[C@@H]4[C@@]5(C)CC[C@H](OC(C)=O)C(C)(C)[C@@H]5CC[C@]43C)[C@@H]12` [BETULIN DIACETATE], the EC50 was over 30 µM.

As for `C=C(C)[C@@H]1CC[C@]2(C(=O)O)CC[C@]3(C)[C@H](CC[C@@H]4[C@@]5(C)CC[C@H](O)C(C)(C)[C@@H]5CC[C@]43C)[C@@H]12` [BETULINIC ACID], the EC50 is 9.4 µM.

Turning to `C=C(C)[C@@H]1CC[C@]2(CO)CC[C@]3(C)[C@H](CC[C@@H]4[C@@]5(C)CC[C@H](O)C(C)(C)[C@@H]5CC[C@]43C)[C@@H]12` [BETULIN], the EC50 was over 30 µM.

`C=C(C)[C@@H]1CC[C@]2(C(=O)O)CC[C@]3(C)[C@H](CC[C@@H]4[C@@]5(C)CCC(=O)C(C)(C)[C@@H]5CC[C@]43C)[C@@H]12` [BETUNOLIC ACID]: the EC50 was 29 µM.

In another assay the test system is MCF7. Put plainly: Cytotoxicity against human MCF7 cells after 96 hrs by SRB assay. To be noted: Homo sapiens, MCF7, 96 h; read-out: EC50. In kind it is functional, cell-based. In a few lines: as §1
On to `C=C(C)[C@@H]1CC[C@]2(C(=O)NOC)CC[C@]3(C)[C@H](CC[C@@H]4[C@@]5(C)CCC(=O)C(C)(C)[C@@H]5CC[C@]43C)[C@@H]12`, for which the EC50 was found to be 13.8 µM.

Take `C=C(C)[C@@H]1CC[C@]2(COC(C)=O)CC[C@]3(C)[C@H](CC[C@@H]4[C@@]5(C)CC[C@H](OC(C)=O)C(C)(C)[C@@H]5CC[C@]43C)[C@@H]12` [BETULIN DIACETATE]: the EC50 was over 30 µM.

For `C=C(C)[C@@H]1CC[C@]2(C(=O)O)CC[C@]3(C)[C@H](CC[C@@H]4[C@@]5(C)CC[C@H](O)C(C)(C)[C@@H]5CC[C@]43C)[C@@H]12` [BETULINIC ACID], the EC50 was 10.2 µM.

As to `C=C(C)[C@@H]1CC[C@]2(CO)CC[C@]3(C)[C@H](CC[C@@H]4[C@@]5(C)CC[C@H](O)C(C)(C)[C@@H]5CC[C@]43C)[C@@H]12` [BETULIN], the EC50 was over 30 µM.

For `C=C(C)[C@@H]1CC[C@]2(C(=O)O)CC[C@]3(C)[C@H](CC[C@@H]4[C@@]5(C)CCC(=O)C(C)(C)[C@@H]5CC[C@]43C)[C@@H]12` [BETUNOLIC ACID], the half-maximal effective concentration (EC50) turned out to be 25.9 µM.

Still in this assay, the particulars now being: mcf7.
As to `C=C(C)[C@@H]1CC[C@]2(C(=O)N(C)O)CC[C@]3(C)[C@H](CC[C@@H]4[C@@]5(C)CC[C@H](O)C(C)(C)[C@@H]5CC[C@]43C)[C@@H]12`, the EC50 entry is listed as “ND(Insoluble)”.

Test system in the next assay: not listed separately
Put plainly: Cytotoxicity against mouse NIH/3T3 cells after 96 hrs by SRB assay. In kind it is cell-based, NIH3T3. The conditions noted are these: Mus musculus, NIH3T3, 96 h; read-out: EC50. In a few lines: as §1
For the compound `C=C(C)[C@@H]1CC[C@]2(C(=O)NOC)CC[C@]3(C)[C@H](CC[C@@H]4[C@@]5(C)CCC(=O)C(C)(C)[C@@H]5CC[C@]43C)[C@@H]12`, the EC50 came to 12.7 µM.

As for `C=C(C)[C@@H]1CC[C@]2(COC(C)=O)CC[C@]3(C)[C@H](CC[C@@H]4[C@@]5(C)CC[C@H](OC(C)=O)C(C)(C)[C@@H]5CC[C@]43C)[C@@H]12` [BETULIN DIACETATE], the EC50 was over 30 µM.

With `C=C(C)[C@@H]1CC[C@]2(C(=O)O)CC[C@]3(C)[C@H](CC[C@@H]4[C@@]5(C)CC[C@H](O)C(C)(C)[C@@H]5CC[C@]43C)[C@@H]12` [BETULINIC ACID], the EC50 was 16.1 µM.

`C=C(C)[C@@H]1CC[C@]2(CO)CC[C@]3(C)[C@H](CC[C@@H]4[C@@]5(C)CC[C@H](O)C(C)(C)[C@@H]5CC[C@]43C)[C@@H]12` [BETULIN]: the EC50 was over 30 µM.

For the compound `C=C(C)[C@@H]1CC[C@]2(C(=O)O)CC[C@]3(C)[C@H](CC[C@@H]4[C@@]5(C)CCC(=O)C(C)(C)[C@@H]5CC[C@]43C)[C@@H]12` [BETUNOLIC ACID], the EC50 was determined as 13.1 µM.

The assay is the same for the next values; noted with them: nih3t3.
Turning to `C=C(C)[C@@H]1CC[C@]2(C(=O)N(C)O)CC[C@]3(C)[C@H](CC[C@@H]4[C@@]5(C)CC[C@H](O)C(C)(C)[C@@H]5CC[C@]43C)[C@@H]12`, the EC50 result is on record as “ND(Insoluble)”.

For orientation: EC50 means the concentration giving half of the maximal effect.

These data come from ChEMBL document CHEMBL3739286, “Betulinic acid derived hydroxamates and betulin derived carbamates are interesting scaffolds for the synthesis of novel cytotoxic compounds” (Eur J Med Chem, 2015).
